Data on 11 compounds can be found in ChEMBL document CHEMBL1148289, “Computer-aided design, synthesis, and anti-HIV-1 activity in vitro of 2-alkylamino-6-[1-(2,6-difluorophenyl)alkyl]-3,4-dihydro-5-alkylpyrimidin-4(3H)-ones as novel potent non-nucleoside reverse transcriptase inhibitors, also active against the Y181C variant” (J Med Chem, 2004).

Experiment [1] is described as follows: Ratio of CC50 to that EC50 in mock infected cells. In kind it is functional. In outline:
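Selectivity index is the ratio of CC50 (mock-infected MT-4 viability, MTT, 4 days) to EC50 (protection of HIV-1 IIIB-infected MT-4 cells, MTT, 4 days), both from parallel assays.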

Experiment [2] has as its system MT4. The experiment in a line: Cytotoxic concentration required to reduce the viability of mock-infected MT-4 cells. Format: functional. The note with it: Homo sapiens. In outline: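 Mock-infected MT-4 cells, 1 × 10^4 per well, were exposed to graded compound concentrations in parallel with the antiviral assay. Compounds came from 200 mM DMSO stocks diluted into medium. After 4 days at 37 °C, viability was measured by MTT. The value is the dose reducing viability by 50%, as a mean of at least two experiments.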

For experiment [3], the system named is MT4. The experiment in a line: Effective dose required to achieve protection of MT-4 cells from Y181C HIV-1 induced cytopathogenicity. To be noted: Homo sapiens. Format: functional, cell-based. In outline: (§1)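 MT-4 cells (1 × 10^4/well) in RPMI 1640 with 10% FCS, infected with 100 CCID50 of HIV-1 (IIIB wild type or Y181C), compounds from DMSO stock diluted in medium at various concentrations. After 4 days at 37 °C, viable cells counted by MTT. EC50 is the dose giving 50% protection from virus cytopathicity. Mean of at least two experiments.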
On the technique in general: Protection from cytopathic effect is a common read-out in antiviral testing.

Experiment [4] is described as follows: Ratio of wild type IIIB to that of Y181C HIV-1 induced cytopathogenicity. Format: functional.
Experiment [5] addresses Human immunodeficiency virus type 1 reverse transcriptase (Human immunodeficiency virus 1, UniProt Q72547). The experiment in a line: Inhibitory concentration required to inhibit the HIV-1 reverse transcriptase activity. Put shortly: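 Purified recombinant HIV-1 RT, RNA-dependent polymerase activity. Template/primer poly(rC)-oligo(dG)12–18 at 0.5 OD260 unit/mL, with [3H]dGTP. Incubated 30 min at 37 °C, then acid-insoluble radioactivity counted on glass fiber filters. IC50 is the dose halving activity. Mean of at least two experiments.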

Experiment [6] relates to MT4. The experiment in a line: Effective dose required to achieve protection of MT-4 cells from HIV-1 induced cytopathogenicity. Format: functional, cell-based. The note with it: Homo sapiens. Put shortly:
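MT-4 cells (RPMI 1640, 10% FCS, 37 °C, 5% CO2), 1 × 10^4 per well, were infected with 100 CCID50 of HIV-1 IIIB in the presence of graded compound concentrations. Compounds came from 200 mM DMSO stocks diluted into medium. After 4 days at 37 °C, viable cells were counted by MTT. The value is the dose giving 50% protection, as a mean of at least two experiments.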

Experiment [7] deals with MT4. The experiment in a line: Effective dose required to achieve protection of MT-4 cells from wild type IIIB HIV-1 induced cytopathogenicity. To be noted: Homo sapiens. Format: functional, cell-based. Put shortly:
as §1

The CC50 is the concentration that lowers cell viability or growth by half. By EC50 is commonly meant the concentration giving half of the maximal effect. Broadly, the IC50 is the midpoint of a concentration-inhibition curve. A higher IC50 goes with weaker potency. As to `Cc1c(C(C)c2c(F)cccc2F)nc(NC2CCCC2)[nH]c1=O` (stereo not drawn), the Selectivity index in experiment [1] is on record as 4500. Moreover, half-maximal cytotoxicity in experiment [2] (CC50) was put at 90000 nM. Besides, the EC50 in experiment [3] was found to be 160 nM; in experiment [6], 20 nM; in experiment [7] it was 30 nM. For the same compound, the Ratio in experiment [4] is 5.3. Also, the IC50 in experiment [5] was 35 nM.

`Cc1c(Cc2c(F)cccc2F)nc(SC2CCCC2)[nH]c1=O`: the Selectivity index in experiment [1] was above 2500. This compound also yielded a CC50 in experiment [2] above 200000 nM.

As for `O=c1cc(Cc2c(F)cccc2F)nc(SC2CCCC2)[nH]1`, the Selectivity index in experiment [1] is recorded as above 2500. This compound also had a CC50 in experiment [2] above 200000 nM.

As for `Cc1c(Cc2c(F)cccc2F)nc(NC2CCCC2)[nH]c1=O`, in experiment [1], the Selectivity index was above 10000. The CC50 in experiment [2] is above 200000 nM. Further, half-maximal inhibition in experiment [5] (IC50) was put at 30 nM. The compound further yielded an EC50 in experiment [6] of 20 nM.

Take `CC(c1cc(=O)[nH]c(NC2CCCC2)n1)c1c(F)cccc1F` (stereo not drawn): the Selectivity index in experiment [1] turned out to be 3500. In experiment [2], this compound registered a CC50 of 76000 nM. The same compound gave an IC50 in experiment [5] of 40 nM. In experiment [6], this compound gave an EC50 of 30 nM.

On to `O=C1Nc2ccc(Cl)cc2[C@@](C#CC2CC2)(C(F)(F)F)O1`, for which, in experiment [4], the Ratio was 6.

For `O=c1cc(Cc2c(F)cccc2F)nc(NC2CCCC2)[nH]1`, the Selectivity index in experiment [1] is above 2222. This compound yielded a CC50 in experiment [2] above 200000 nM. The compound also came in with an IC50 in experiment [5] of 70 nM. The same compound displayed an EC50 in experiment [6] of 90 nM.

Compound `Cc1ccnc2c1NC(=O)c1cccnc1N2C1CC1` [NEVIRAPINE] yielded an EC50 in experiment [3] above 30000 nM. The Ratio in experiment [4] was above 81.

For `CC(c1cc(=O)[nH]c(SC2CCCC2)n1)c1c(F)cccc1F` (stereo not drawn), the Selectivity index in experiment [1] is listed as above 6666. In experiment [2], this compound had a CC50 above 200000 nM. In experiment [5], 30 nM corresponded to half-maximal inhibition (IC50). Also, a half-maximal response in experiment [6] (EC50) required 30 nM.

With `CCOCn1c(Cc2ccccc2)c(C(C)C)c(=O)[nH]c1=O` [EMIVIRINE], the Selectivity index in experiment [1] worked out at 6666. This compound showed a CC50 in experiment [2] of 200000 nM.

For the compound `Cc1c(C(C)c2c(F)cccc2F)nc(SC2CCCC2)[nH]c1=O` (stereo not drawn), the Selectivity index in experiment [1] was above 33333. In experiment [2], this compound registered a CC50 above 200000 nM. Besides, the EC50 in experiment [3] stood at 200 nM; in experiment [6] it was 6 nM; in experiment [7] it was 15 nM. In addition, the Ratio in experiment [4] was 13.
